Measured values gathered from unrelated publications.
Lines come from different studies, so protocols differ. Converted amounts (≈) assume the structure as drawn.

| Compound | target or system | assay | test system | conditions | endpoint | value |
| --- | --- | --- | --- | --- | --- | --- |
| CC[C@H]1OC(=O)[C@H](C)[C@@H](O[C@H]2C[C@@](C)(OC)[C@@H](O)[C@H](C)O2)[C@H](C)[C@@H](O[C@@H]2O[C@H](C)C[C@H](N(C)C)[C@H]2O)[C@](C)(O)C[C@@H](C)/C(=N\OCOCCOC)[C@H](C)[C@@H](O)[C@]1(C)O | Streptococcus agalactiae | microbial growth | – | clinical isolate | MIC90 | 8 µg/mL (≈ 9.56 µM) |
| OC(Cn1cncn1)(Cn1cncn1)c1ccc(F)cc1F | Candida tropicalis | microbial growth, broth dilution | CGMCC2 | 48 h | MIC | 2 µM |
| CC(=O)N1CCN(c2ccc(OCC3COC(Cn4ccnc4)(c4ccc(Cl)cc4Cl)O3)cc2)CC1 (stereo not shown) | Candida tropicalis | microbial growth, broth dilution | ATCC13803 | 48 h | MIC | 8 µg/mL |
| CN[C@H](CC(C)C)C(=O)N[C@H]1C(=O)N[C@@H](CC(N)=O)C(=O)N[C@H]2C(=O)N[C@H]3C(=O)N[C@H](C(=O)N[C@H](C(=O)O)c4cc(O)cc(O)c4-c4cc3ccc4O)[C@H](O)c3ccc(c(Cl)c3)Oc3cc2cc(c3O[C@@H]2O[C@H](CO)[C@@H](O)[C@H](O)[C@H]2O[C@H]2C[C@](C)(N)[C@H](O)[C@H](C)O2)Oc2ccc(cc2Cl)[C@H]1O | Streptococcus agalactiae | microbial growth | – | clinical isolate | MIC90 | 0.5 µg/mL (≈ 0.345 µM) |
| O=c1cc(OCc2cc(-c3ccc(Cl)cc3Cl)no2)c2ccccc2o1 | DND41 | cell growth or viability, MTS | – | 72 h | IC50 | > 100 µM |
| CC(=O)ON=C1C=CC(=C(C#N)c2ccccc2)C=C1 | Candida tropicalis | microbial growth, broth dilution | ATCC13803 | 48 h | MIC | 2 µg/mL |
| FC(F)(F)c1cc(OCc2cc(-c3ccccc3)no2)c2ccccc2n1 | DND41 | cell growth or viability, MTS | – | 72 h | IC50 | 65.2 µM |
| N#CC(=C1C=CC(=NOC(=O)OCc2ccccc2)C=C1)c1ccccc1 | Candida tropicalis | microbial killing, broth dilution | ATCC13803 | 48 h | MFC | 256 µg/mL (≈ 718 µM) |
| N#Cc1ccc(-c2cc(COc3cc(C(F)(F)F)nc4ccccc34)on2)cc1 | DND41 | cell growth or viability, MTS | – | 72 h | IC50 | 43.7 µM |
| CC(=O)NC[C@H]1CN(c2ccc(N3CCOCC3)c(F)c2)C(=O)O1 | Streptococcus agalactiae | microbial growth | – | clinical isolate | MIC90 | 1 µg/mL (≈ 2.96 µM) |
